Assay results taken from ChEMBL document CHEMBL4334458, “Design, synthesis and antibacterial evaluation of novel 15-membered 11a-azahomoclarithromycin derivatives with the 1, 2, 3-triazole side chain” (Eur J Med Chem, 2019).
In brackets after ≈: the same amount, converted by molar mass.

Assays:
Assay type in all cases: functional
Pseudomonas aeruginosa = assay: Antibacterial activity against penicillin-susceptible Pseudomonas aeruginosa ATCC 27853 incubated for 24 hrs by broth dilution method; conditions: ATCC 27853, 24 h
Procedure, shortened: (§1)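 CLSI broth microdilution in cation-adjusted Mueller-Hinton broth. Twofold dilutions spanned 0.25–128 or 0.5–256 µg/mL, with CAM and AZM as controls. Log-phase bacteria were added and incubated 24 h at 37 °C. MIC was read by turbidity as the concentration of the last clear well.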

Staphylococcus aureus [1] = assay: Antibacterial activity against methicillin-resistant Staphylococcus aureus ATCC 43300 incubated for 24 hrs by broth dilution method; conditions: ATCC 43300, 24 h
Bacillus subtilis = assay: Antibacterial activity against penicillin-susceptible Bacillus subtilis ATCC 9372 incubated for 24 hrs by broth dilution method; conditions: ATCC 9372, 24 h; procedure, shortened: as §1
Streptococcus pneumoniae [2] = assay: Antibacterial activity against erythromycin-resistant Streptococcus pneumoniae AB11 expressing the ermB and mefA incubated for 24 hrs by broth dilution method
Staphylococcus aureus [3] = assay: Antibacterial activity against penicillin-resistant Staphylococcus aureus ATCC 31007 incubated for 24 hrs by broth dilution method; conditions: ATCC 31007, 24 h
Escherichia coli = assay: Antibacterial activity against penicillin-susceptible Escherichia coli ATCC 25922 incubated for 24 hrs by broth dilution method; conditions: ATCC 25922, 24 h; procedure, shortened: as §1
Staphylococcus aureus [4] = assay: Antibacterial activity against erythromycin-susceptible Staphylococcus aureus ATCC 25923 incubated for 24 hrs by broth dilution method; conditions: ATCC 25923, 24 h; procedure, shortened: as §1
Streptococcus pyogenes [5] = assay: Antibacterial activity against erythromycin-resistant Streptococcus pyogenes 2 clinical isolate incubated for 24 hrs by broth dilution method
Streptococcus pneumoniae [6] = assay: Antibacterial activity against erythromycin-resistant Streptococcus pneumoniae B1 expressing the ermB incubated for 24 hrs by broth dilution method
Streptococcus pyogenes [7] = assay: Antibacterial activity against erythromycin-susceptible Streptococcus pyogenes 1 clinical isolate incubated for 24 hrs by broth dilution method; procedure, shortened: as §1

Structure (SMILES) | MIC (Pseudomonas aeruginosa) | MIC (Staphylococcus aureus [1]) | MIC (Bacillus subtilis) | MIC (Streptococcus pneumoniae [2]) | MIC (Staphylococcus aureus [3]) | MIC (Escherichia coli) | MIC (Staphylococcus aureus [4]) | MIC (Streptococcus pyogenes [5]) | MIC (Streptococcus pneumoniae [6]) | MIC (Streptococcus pyogenes [7])
CO[C@]1(C)C[C@@H](C)[C@H](O)[C@H](C)CN(C)[C@H](Cn2cc(-c3ccccn3)nn2)COC(=O)[C@H](C)[C@@H](O[C@H]2C[C@@](C)(OC)[C@@H](O)[C@H](C)O2)[C@H](C)[C@H]1O[C@@H]1O[C@H](C)C[C@H](N(C)C)[C@H]1O | 64 µg/mL (≈ 74.2 µM) | 256 µg/mL (≈ 297 µM) | 32 µg/mL (≈ 37.1 µM) | 128 µg/mL (≈ 148 µM) | 256 µg/mL (≈ 297 µM) | 64 µg/mL (≈ 74.2 µM) | 16 µg/mL (≈ 18.5 µM) | 256 µg/mL (≈ 297 µM) | 256 µg/mL (≈ 297 µM) | 4 µg/mL (≈ 4.63 µM)
COc1ccc(-c2cn(C[C@@H]3CN(C)C[C@@H](C)[C@@H](O)[C@H](C)C[C@@](C)(OC)[C@H](O[C@@H]4O[C@H](C)C[C@H](N(C)C)[C@H]4O)[C@@H](C)[C@H](O[C@H]4C[C@@](C)(OC)[C@@H](O)[C@H](C)O4)[C@@H](C)C(=O)O3)nn2)cc1 | > 128 µg/mL | 256 µg/mL (≈ 287 µM) | 64 µg/mL (≈ 71.7 µM) | 128 µg/mL (≈ 143 µM) | 256 µg/mL (≈ 287 µM) | > 128 µg/mL | 32 µg/mL (≈ 35.9 µM) | 64 µg/mL (≈ 71.7 µM) | 256 µg/mL (≈ 287 µM) | 4 µg/mL (≈ 4.48 µM)
CO[C@]1(C)C[C@@H](C)[C@H](O)[C@H](C)CN(C)C[C@H](Cn2cc(-c3ccccn3)nn2)OC(=O)[C@H](C)[C@@H](O[C@H]2C[C@@](C)(OC)[C@@H](O)[C@H](C)O2)[C@H](C)[C@H]1O[C@@H]1O[C@H](C)C[C@H](N(C)C)[C@H]1O | 64 µg/mL (≈ 74.2 µM) | > 256 µg/mL | 2 µg/mL (≈ 2.32 µM) | 256 µg/mL (≈ 297 µM) | > 256 µg/mL | 128 µg/mL (≈ 148 µM) | 4 µg/mL (≈ 4.63 µM) | 128 µg/mL (≈ 148 µM) | > 256 µg/mL | 1 µg/mL (≈ 1.16 µM)
CO[C@]1(C)C[C@@H](C)[C@H](O)[C@H](C)CN(C)[C@@H](Cn2cc(-c3ccccc3)nn2)COC(=O)[C@H](C)[C@@H](O[C@H]2C[C@@](C)(OC)[C@@H](O)[C@H](C)O2)[C@H](C)[C@H]1O[C@@H]1O[C@H](C)C[C@H](N(C)C)[C@H]1O | > 128 µg/mL | 256 µg/mL (≈ 297 µM) | 16 µg/mL (≈ 18.6 µM) | 128 µg/mL (≈ 148 µM) | 256 µg/mL (≈ 297 µM) | > 128 µg/mL | 32 µg/mL (≈ 37.1 µM) | 128 µg/mL (≈ 148 µM) | 256 µg/mL (≈ 297 µM) | 2 µg/mL (≈ 2.32 µM)
CO[C@]1(C)C[C@@H](C)[C@H](O)[C@H](C)CN(C)C[C@H](COCc2cn(-c3ccc(C(C)C)cc3)nn2)OC(=O)[C@H](C)[C@@H](O[C@H]2C[C@@](C)(OC)[C@@H](O)[C@H](C)O2)[C@H](C)[C@H]1O[C@@H]1O[C@H](C)C[C@H](N(C)C)[C@H]1O | 16 µg/mL (≈ 17.1 µM) | 64 µg/mL (≈ 68.5 µM) | 0.5 µg/mL (≈ 0.535 µM) | 32 µg/mL (≈ 34.3 µM) | 128 µg/mL (≈ 137 µM) | 64 µg/mL (≈ 68.5 µM) | 1 µg/mL (≈ 1.07 µM) | 32 µg/mL (≈ 34.3 µM) | 64 µg/mL (≈ 68.5 µM) | 1 µg/mL (≈ 1.07 µM)
CO[C@]1(C)C[C@@H](C)[C@H](O)[C@H](C)CN(C)C[C@H](Cn2cc(-c3ccc(Cl)cc3)nn2)OC(=O)[C@H](C)[C@@H](O[C@H]2C[C@@](C)(OC)[C@@H](O)[C@H](C)O2)[C@H](C)[C@H]1O[C@@H]1O[C@H](C)C[C@H](N(C)C)[C@H]1O | 64 µg/mL (≈ 71.4 µM) | 128 µg/mL (≈ 143 µM) | 1 µg/mL (≈ 1.12 µM) | 128 µg/mL (≈ 143 µM) | 128 µg/mL (≈ 143 µM) | 32 µg/mL (≈ 35.7 µM) | 2 µg/mL (≈ 2.23 µM) | 64 µg/mL (≈ 71.4 µM) | 128 µg/mL (≈ 143 µM) | 0.12 µg/mL (≈ 0.134 µM)
CCCc1ccc(-n2cc(COC[C@H]3CN(C)C[C@@H](C)[C@@H](O)[C@H](C)C[C@@](C)(OC)[C@H](O[C@@H]4O[C@H](C)C[C@H](N(C)C)[C@H]4O)[C@@H](C)[C@H](O[C@H]4C[C@@](C)(OC)[C@@H](O)[C@H](C)O4)[C@@H](C)C(=O)O3)nn2)cc1 | 16 µg/mL (≈ 17.1 µM) | 128 µg/mL (≈ 137 µM) | 0.5 µg/mL (≈ 0.535 µM) | 32 µg/mL (≈ 34.3 µM) | 128 µg/mL (≈ 137 µM) | 64 µg/mL (≈ 68.5 µM) | 0.5 µg/mL (≈ 0.535 µM) | 64 µg/mL (≈ 68.5 µM) | 64 µg/mL (≈ 68.5 µM) | 1 µg/mL (≈ 1.07 µM)
CCc1ccc(-n2cc(COC[C@H]3CN(C)C[C@@H](C)[C@@H](O)[C@H](C)C[C@@](C)(OC)[C@H](O[C@@H]4O[C@H](C)C[C@H](N(C)C)[C@H]4O)[C@@H](C)[C@H](O[C@H]4C[C@@](C)(OC)[C@@H](O)[C@H](C)O4)[C@@H](C)C(=O)O3)nn2)cc1 | 16 µg/mL (≈ 17.4 µM) | 128 µg/mL (≈ 139 µM) | ≤ 0.25 µg/mL | 32 µg/mL (≈ 34.8 µM) | 128 µg/mL (≈ 139 µM) | 64 µg/mL (≈ 69.6 µM) | 0.5 µg/mL (≈ 0.543 µM) | 64 µg/mL (≈ 69.6 µM) | 128 µg/mL (≈ 139 µM) | 0.5 µg/mL (≈ 0.543 µM)
CO[C@]1(C)C[C@@H](C)[C@H](O)[C@H](C)CN(C)C[C@@H](COCc2cn(-c3ccc(OC(F)(F)F)cc3)nn2)OC(=O)[C@H](C)[C@@H](O[C@H]2C[C@@](C)(OC)[C@@H](O)[C@H](C)O2)[C@H](C)[C@H]1O[C@@H]1O[C@H](C)C[C@H](N(C)C)[C@H]1O | > 128 µg/mL | 32 µg/mL (≈ 32.8 µM) | 2 µg/mL (≈ 2.05 µM) | 16 µg/mL (≈ 16.4 µM) | 64 µg/mL (≈ 65.6 µM) | 128 µg/mL (≈ 131 µM) | 4 µg/mL (≈ 4.1 µM) | 32 µg/mL (≈ 32.8 µM) | 32 µg/mL (≈ 32.8 µM) | 4 µg/mL (≈ 4.1 µM)
CO[C@]1(C)C[C@@H](C)[C@H](O)[C@H](C)CN(C)C[C@H](Cn2cc(-c3ccccc3)nn2)OC(=O)[C@H](C)[C@@H](O[C@H]2C[C@@](C)(OC)[C@@H](O)[C@H](C)O2)[C@H](C)[C@H]1O[C@@H]1O[C@H](C)C[C@H](N(C)C)[C@H]1O | 64 µg/mL (≈ 74.2 µM) | 256 µg/mL (≈ 297 µM) | 1 µg/mL (≈ 1.16 µM) | 128 µg/mL (≈ 148 µM) | 256 µg/mL (≈ 297 µM) | 32 µg/mL (≈ 37.1 µM) | 1 µg/mL (≈ 1.16 µM) | 128 µg/mL (≈ 148 µM) | 256 µg/mL (≈ 297 µM) | 0.12 µg/mL (≈ 0.139 µM)
CC[C@H]1OC(=O)[C@H](C)[C@@H](O[C@H]2C[C@@](C)(OC)[C@@H](O)[C@H](C)O2)[C@H](C)[C@@H](O[C@@H]2O[C@H](C)C[C@H](N(C)C)[C@H]2O)[C@](C)(O)C[C@@H](C)CN(C)[C@H](C)[C@@H](O)[C@]1(C)O [AZITHROMYCIN] | 16 µg/mL (≈ 21.4 µM) | > 256 µg/mL | ≤ 0.25 µg/mL | 256 µg/mL (≈ 342 µM) | > 256 µg/mL | 64 µg/mL (≈ 85.4 µM) | ≤ 0.25 µg/mL | 256 µg/mL (≈ 342 µM) | > 256 µg/mL | ≤ 0.03 µg/mL
COc1cccc(-n2cc(COC[C@@H]3CN(C)C[C@@H](C)[C@@H](O)[C@H](C)C[C@@](C)(OC)[C@H](O[C@@H]4O[C@H](C)C[C@H](N(C)C)[C@H]4O)[C@@H](C)[C@H](O[C@H]4C[C@@](C)(OC)[C@@H](O)[C@H](C)O4)[C@@H](C)C(=O)O3)nn2)c1 | 128 µg/mL (≈ 139 µM) | 256 µg/mL (≈ 278 µM) | 2 µg/mL (≈ 2.17 µM) | 64 µg/mL (≈ 69.4 µM) | 256 µg/mL (≈ 278 µM) | 128 µg/mL (≈ 139 µM) | 2 µg/mL (≈ 2.17 µM) | 64 µg/mL (≈ 69.4 µM) | 128 µg/mL (≈ 139 µM) | 2 µg/mL (≈ 2.17 µM)
CO[C@]1(C)C[C@@H](C)[C@H](O)[C@H](C)CN(C)C[C@H](COCc2cn(-c3cccc(C(F)(F)F)c3)nn2)OC(=O)[C@H](C)[C@@H](O[C@H]2C[C@@](C)(OC)[C@@H](O)[C@H](C)O2)[C@H](C)[C@H]1O[C@@H]1O[C@H](C)C[C@H](N(C)C)[C@H]1O | 16 µg/mL (≈ 16.7 µM) | 256 µg/mL (≈ 267 µM) | 1 µg/mL (≈ 1.04 µM) | 64 µg/mL (≈ 66.7 µM) | 256 µg/mL (≈ 267 µM) | 64 µg/mL (≈ 66.7 µM) | 1 µg/mL (≈ 1.04 µM) | 64 µg/mL (≈ 66.7 µM) | 128 µg/mL (≈ 133 µM) | 2 µg/mL (≈ 2.08 µM)
COc1ccc(-n2cc(COC[C@H]3CN(C)C[C@@H](C)[C@@H](O)[C@H](C)C[C@@](C)(OC)[C@H](O[C@@H]4O[C@H](C)C[C@H](N(C)C)[C@H]4O)[C@@H](C)[C@H](O[C@H]4C[C@@](C)(OC)[C@@H](O)[C@H](C)O4)[C@@H](C)C(=O)O3)nn2)cc1 | 16 µg/mL (≈ 17.4 µM) | > 256 µg/mL | 0.5 µg/mL (≈ 0.542 µM) | 64 µg/mL (≈ 69.4 µM) | > 256 µg/mL | 64 µg/mL (≈ 69.4 µM) | 1 µg/mL (≈ 1.08 µM) | 128 µg/mL (≈ 139 µM) | > 256 µg/mL | 0.25 µg/mL (≈ 0.271 µM)
